Laboratory results reported in ChEMBL document CHEMBL1125336, “New bronchodilators. 1. 1,5-Substituted 1H-imidazo[4,5-c]quinolin-4(5H)-ones” (J Med Chem, 1992).

How the values were obtained:
[1] = organism: Cavia porcellus; assay: Inhibition of the Schulz-Dale (SD) reaction-induced contraction in trachea of guinea pig; assay type: functional
Method in brief: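 Tracheal zig-zag strips from passively sensitized guinea pigs, equilibrated 1 h in Krebs-Henseleit under 95% O2-5% CO2 at 37 °C. Contraction induced by OA at 10 µg/mL final bath concentration. Drug added cumulatively at 7-min intervals once contraction reached plateau; isotonic recording, relaxation scaled to papaverine maximum. Triplicate curves with 4–5 concentrations; IC50 by logit-log fit.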

[2] = tested on: Mus musculus; assay: Acute lethal toxicity (minimum lethal dose; MLD, po) in mice.; assay type: organism-based; conditions: in vivo
Method in brief: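 Male dd mice (20–25 g), n = 3 per dose, given compound orally. Deaths observed for 7 days; MLD taken as the dose killing at least one mouse.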

[3] = tested on: Cavia porcellus; assay: Effect on heart rate 5(mins) after intravenous administration in anesthetized guinea pigs after intravenous administration of 3 mg/kg; assay type: functional
Method in brief: (§1)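 Male guinea pigs anesthetized with pentobarbital sodium (50 mg/kg ip), ventilated via tracheotomy with room air (60/min, 10 mL/kg). Left-ventricular cannula via left common carotid to a pressure transducer for LVP and LV dP/dtmax; heart rate triggered by LVP. Drug given iv through the left jugular vein, vehicle PEG 400 diluted with saline. Change expressed as % of pretreatment value; mean ± SEM, n = 5.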

[4] = tested on: Cavia porcellus; assay: Effect of the compound (peroral administration) on anaphylactic bronchoconstriction in passively sensitized guinea pigs.; assay type: functional; conditions: Lung, po
Method in brief: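 Male Hartley guinea pigs (350–450 g) passively sensitized ip with rabbit anti-OA serum 16–24 h before. Urethane-anesthetized, gallamine-paralysed, ventilated. Air overflow (Konzett–Rössler) after OA 5 mg/kg iv. Compound suspended in 0.3% Tween 80, given orally 1 h before challenge. ED50 by linear regression of AUC versus log dose.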

[5] = tested on: Cavia porcellus; assay: Effect on collapse time of antigen-induced bronchospasm in passively sensitized guinea pigs (at 25 mg/kg, po). MCT for untreated animals is 254+/-18; assay type: functional
[6] = tested on: Cavia porcellus; assay: Effect of the compound (intravenous administration) on anaphylactic bronchoconstriction in passively sensitized guinea pigs.; assay type: functional; conditions: Lung
Method in brief: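 Male Hartley guinea pigs (350–450 g) passively sensitized ip with rabbit anti-OA serum 16–24 h before. Urethane anesthesia (1.5 g/kg ip), gallamine 10 mg/kg iv, ventilated 60–70 strokes/min. Konzett–Rössler air overflow after OA challenge 5 mg/kg iv. Compound in PEG 400 diluted with saline, given iv 90 s after challenge. ED50 by linear regression of AUC versus log dose.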

[7] = organism: Cavia porcellus; assay: Inhibitory effect on spasmogen (leukotriene, LTD4) induced contraction of guinea pig tracheal strips.; assay type: functional; conditions: Trachea
Method in brief: (§2)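 Zig-zag tracheal strips from normal guinea pigs, equilibrated 1 h in Krebs–Henseleit (95% O2/5% CO2, 37 °C). Contracted with carbachol 3 × 10⁻⁶ mol final, histamine 3 × 10⁻⁵ mol, or LTD4 50 µg/mL. Drug added cumulatively every 7 min after the plateau; isotonic recording. IC50 for 50% relaxation by least-squares regression.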

[8] = tested on: Cavia porcellus; assay: Effect on heart rate 0(mins) after intravenous administration in anesthetized guinea pigs after intravenous administration of 3 mg/kg; assay type: functional; method in brief: as §1
[9] = tested on: Cavia porcellus; assay: Effect on left ventricular dP/dtmax 5(mins) after intravenous administration in anesthetized guinea pigs after a intravenous administration of 3 mg/kg; assay type: functional, Heart left ventricle; method in brief: as §1
[10] = organism: Cavia porcellus; assay: Inhibitory effect on spasmogen (histamine) induced contraction of guinea pig tracheal strips.; assay type: functional; conditions: Trachea; method in brief: as §2
[11] = tested on: Cavia porcellus; assay: Effect on left ventricular dP/dtmax 3(mins) after intravenous administration in anesthetized guinea pigs after a intravenous administration of 3 mg/kg; assay type: functional, Heart left ventricle; method in brief: as §1
[12] = organism: Cavia porcellus; assay: Inhibitory effect on spasmogen (carbachol) induced contraction of guinea pig tracheal strips.; assay type: functional; conditions: Trachea; method in brief: as §2
[13] = tested on: Cavia porcellus; assay: Effect on heart rate 3(mins) after intravenous administration in anesthetized guinea pigs after intravenous administration of 3 mg/kg; assay type: functional; method in brief: as §1
[14] = tested on: Cavia porcellus; assay: Effect on heart rate 1(mins) after intravenous administration in anesthetized guinea pigs after intravenous administration of 3 mg/kg; assay type: functional; method in brief: as §1
[15] = tested on: Cavia porcellus; assay: Effect on left ventricular dP/dtmax 1(mins) after intravenous administration in anesthetized guinea pigs after a intravenous administration of 3 mg/kg; assay type: functional, Heart left ventricle; method in brief: as §1
[16] = tested on: Cavia porcellus; assay: Effect on left ventricular dP/dtmax 0(mins) after intravenous administration in anesthetized guinea pigs after a intravenous administration of 3 mg/kg; assay type: functional, Heart left ventricle; method in brief: as §1
[17] = tested on: Cavia porcellus; assay: Effect on heart rate 5(mins) after intravenous administration in anesthetized guinea pigs; assay type: functional
Method in brief: (§3)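 Male guinea pigs under pentobarbital (50 mg/kg ip), tracheotomy, room-air ventilation at 60/min, 10 mL/kg. Carotid cannula advanced into the left ventricle to read LVP and LV dP/dtmax; heart rate triggered from LVP. Single 3 mg/kg iv dose via jugular vein. Values are percent of pretreatment, n = 5.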

[18] = tested on: Cavia porcellus; assay: Effect on left ventricular dP/dtmax 0(mins) after intravenous administration in anesthetized guinea pigs.; assay type: functional, Heart left ventricle; method in brief: as §3
[19] = tested on: Cavia porcellus; assay: Effect on heart rate 1(mins) after intravenous administration in anesthetized guinea pigs.; assay type: functional; method in brief: as §3
[20] = tested on: Cavia porcellus; assay: Effect on heart rate 3(mins) after intravenous administration in anesthetized guinea pigs; assay type: functional; method in brief: as §3
[21] = tested on: Cavia porcellus; assay: Effect on left ventricular dP/dtmax 3(mins) after intravenous administration in anesthetized guinea pigs; assay type: functional, Heart left ventricle; method in brief: as §3
[22] = tested on: Cavia porcellus; assay: Effect on heart rate 0(mins) after intravenous administration in anesthetized guinea pigs.; assay type: functional; method in brief: as §3
[23] = tested on: Cavia porcellus; assay: Effect on left ventricular dP/dtmax 1(mins) after intravenous administration in anesthetized guinea pigs.; assay type: functional, Heart left ventricle; method in brief: as §3
[24] = tested on: Cavia porcellus; assay: Effect on left ventricular dP/dtmax 5(mins) after intravenous administration in anesthetized guinea pigs; assay type: functional, Heart left ventricle; method in brief: as §3
[25] = tested on: Cavia porcellus; assay: Effect on collapse time of antigen-induced bronchospasm in passively sensitized guinea pigs (at 25 mg/kg, po).MCT for untreated animals is 254+/-18.; assay type: functional
[26] = tested on: Cavia porcellus; assay: Effect on collapse time of antigen-induced bronchospasm in passively sensitized guinea pigs (at 50 mg/kg, po).MCT for untreated animals is 254+/-18.; assay type: functional

Compound | IC50 [1] [µM] | MLD [2] [mg/kg] | other results
CCCCn1c(=O)c2ncn(CCC)c2c2ccccc21 | 3.99 | > 300 | 
CCCCn1c(=O)c2nc(C)n(C)c2c2ccccc21 | > 30 |  | 
CCCCn1c(=O)c2ncn(C)c2c2ccccc21 | 0.25 | > 300 | Heart rate [3]: 101%; ED50 [4]: 44.9 mg/kg; MCT [5]: 342 s; ED50 [6]: 0.42 mg/kg; IC50 [7]: 9.19 µM; Heart rate [8]: 100%; LV dP/dtmax [9]: 99.4%; IC50 [10]: 2.12 µM; LV dP/dtmax [11]: 98.9%; IC50 [12]: 27.2 µM; Heart rate [13]: 101%; Heart rate [14]: 98.5%; LV dP/dtmax [15]: 91.6%; LV dP/dtmax [16]: 100%
Cn1c(=O)c2[nH]cnc2n(C)c1=O.Cn1c(=O)c2[nH]cnc2n(C)c1=O.NCCN [AMINOPHYLLINE] | 16.7 |  | Heart rate [17]: 105%; LV [18]: 100%; ED50 [4]: 51.7 mg/kg; ED50 [6]: 7.8 mg/kg; IC50 [7]: 23.6 µM; Heart rate [19]: 108%; Heart rate [20]: 105%; LV [21]: 117%; IC50 [10]: 33.2 µM; IC50 [12]: 37.7 µM; Heart rate [22]: 100%; LV [23]: 125%; LV [24]: 116%
CCCCn1c(=O)c2ncn(C(C)C)c2c2ccccc21 | 2.6 | > 300 | MCT [25]: 425 s
CCCCn1c(=O)c2ncn(C)c2c2cc(OC)c(OC)cc21 | > 30 |  | 
Cn1cnc2c(=O)n(C)c3ccccc3c21 | > 30 |  | 
CCCCn1c(=O)c2nc(O)n(C)c2c2ccccc21 | > 30 |  | 
CCCCn1c(=O)c2ncn(C)c2c2cc(Cl)ccc21 | > 30 |  | 
CCCCn1c(=O)c2nnn(C)c2c2ccccc21 | 1.58 | > 300 | MCT [26]: 296 s
Cn1cnc2c(=O)n(C3CCCC3)c3ccccc3c21 | 6.58 | 300 | 
CCCCn1c(=O)c2nc(S)n(C)c2c2ccccc21 | 8.2 | > 300 | 
CCCCn1c(=O)c2ncn(C)c2c2cc(C)ccc21 | 7.97 | > 300 | MCT [26]: 356 s
C=CCCn1c(=O)c2ncn(C)c2c2ccccc21 | 5.62 | 200 | MCT [26]: 342 s
CCCCn1c(=O)c2ncn(Cc3ccccc3)c2c2ccccc21 | > 30 |  | 
Cn1cnc2c(=O)n(CC(=O)O)c3ccccc3c21 | > 30 |  | 
CCCCn1c(=O)c2ncn(CC)c2c2ccccc21 | 4.9 | > 300 | 

Compound | IC50 [1] [µM] | MLD [2] [mg/kg] | other results
CCCCn1cnc2c(=O)n(CCCC)c3ccccc3c21 | 5.47 | > 300 | MCT [26]: 504 s
CCCn1c(=O)c2ncn(C)c2c2ccccc21 | 10.7 | 300 | 
CCCCn1c(=O)c2ncn(-c3ccccc3)c2c2ccccc21 | > 30 |  | 
CCCCCn1c(=O)c2ncn(C)c2c2ccccc21 | > 30 |  | 
Cn1cnc2c(=O)n(Cc3ccccc3)c3ccccc3c21 | > 30 |  | 
CCCCn1c(=O)c2nc(-c3ccco3)n(C)c2c2ccccc21 | > 30 |  | 
Cn1cnc2c(=O)n(Cc3ccco3)c3ccccc3c21 | > 30 |  | 
CCCCn1c(=O)c2nc(-c3ccc(Cl)c(Cl)c3)n(C)c2c2ccccc21 | > 30 |  | 
Cn1c(=O)c2nc[nH]c2n(C)c1=O.O [THEOPHYLLINE] | 6.52 |  | MCT [25]: 389 s
CCn1c(=O)c2ncn(C)c2c2ccccc21 | > 30 |  | 
CCCCn1c2c(c3c(ncn3C)c1=O)CCCC2 | > 30 |  | 
CC(C)Cn1c(=O)c2ncn(C)c2c2ccccc21 | > 30 |  | 
CCCCn1c(=O)c2ncn(C)c2c2ccc(Cl)cc21.Cl | 1.52 | > 300 | MCT [26]: 289 s
COCCn1c(=O)c2ncn(C)c2c2ccccc21 | > 30 |  | 
CCCCn1c(=O)c2ncn(C)c2c2c(C)cccc21 | > 30 |  | 
CCCCn1c(=O)c2nc(-c3ccc(OC)cc3)n(C)c2c2ccccc21 | > 30 |  | 
CCCCn1c(=O)c2nc(-c3ccccc3)n(C)c2c2ccccc21 | > 30 |  | 
